Measured values: ChEMBL document CHEMBL4219066, “Identification and Mitigation of Reactive Metabolites of 2-Aminoimidazole-Containing Microsomal Prostaglandin E Synthase-1 Inhibitors Terminated Due to Clinical Drug-Induced Liver Injury” (J Med Chem, 2018)
Each block holds one molecule with its values, some of them ahead of it.

Columns and labels:
[1] = Drug level in human hepatocytes treated with 2-(Difluoromethyl)-N-(4-methyl-5-(4-(trifluoromethyl)-phenyl)-1H-imidazol-2-yl)-5-(pivalamidomethyl)nicotinamide at 2 uM after 4 hrs by LC-MS/MS analysis; assay type: ADME, cell-based, Hepatocyte
[2] = Drug level in rat hepatocytes treated with 2-(Difluoromethyl)-N-(4-methyl-5-(4-(trifluoromethyl)-phenyl)-1H-imidazol-2-yl)-5-(pivalamidomethyl)nicotinamide at 2 uM after 4 hrs by LC-MS/MS analysis; assay type: ADME, cell-based, Hepatocyte
[3] = Drug level in dog hepatocytes treated with 2-(Difluoromethyl)-N-(4-methyl-5-(4-(trifluoromethyl)-phenyl)-1H-imidazol-2-yl)-5-(pivalamidomethyl)nicotinamide at 2 uM after 4 hrs by LC-MS/MS analysis; assay type: ADME, cell-based, Canis lupus familiaris, Hepatocyte
[4] = Drug metabolism in human hepatocytes assessed as 2-(2-chloro-5-(pivalamidomethyl)benzamido)-1H-imidazole-4-carboxylic acid formation at 2 uM after 4 hrs by LC-MS/MS analysis; assay type: ADME, cell-based, Hepatocyte
[5] = Drug level in rat hepatocytes treated with 2-Chloro-N-(4-methyl-1H-imidazol-2-yl)-5-(pivalamidomethyl)benzamide at 2 uM after 4 hrs by LC-MS/MS analysis; assay type: ADME, cell-based, Hepatocyte
[6] = Drug metabolism in rat hepatocytes assessed as 2-(2-chloro-5-(pivalamidomethyl)benzamido)-1H-imidazole-4-carboxylic acid formation at 2 uM after 4 hrs by LC-MS/MS analysis; assay type: ADME, cell-based, Hepatocyte
[7] = Drug level in human hepatocytes treated with 2-Chloro-N-(4-methyl-1H-imidazol-2-yl)-5-(pivalamidomethyl)benzamide at 2 uM after 4 hrs by LC-MS/MS analysis; assay type: ADME, cell-based, Hepatocyte
[8] = Drug level in human liver microsomes treated with 2-Chloro-N-(4-methyl-1H-imidazol-2-yl)-5-(pivalamidomethyl)benzamide at 2 uM after 0.5 hrs in presence of 1:1 ratio of unlabeled GSH and [glycine 13C2,15N]-labelled GSH by HPLC-MS analysis; assay type: ADME, microsome
Procedure, shortened: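 Glutathione-trapping incubation in human liver microsomes fortified with GSH to capture reactive intermediates. Metabolites and GSH adducts were identified by MS.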

[9] = In vivo drug metabolism in human plasma assessed as 2-chloro-5-((3-hydroxy-2,2-dimethylpropanamido)methyl)-N-(1H-imidazol-2-yl)benzamide formation HPLC-MS analysis; assay type: ADME, organism-based
[10] = Drug metabolism in Beagle dog plasma assessed as 2-chloro-5-(pivalamidomethyl)benzoic acid formation at 300 to 600 mg/kg, po measured after 2 hrs post dose by LC/MS analysis; assay type: ADME, organism-based, Canis lupus familiaris; conditions: in vivo
[11] = Drug metabolism in rat hepatocytes assessed as 2-chloro-N-(4-hydroxy-1H-imidazol-2-yl)-5-(pivalamidomethyl)benzamide formation at 2 uM after 4 hrs by LC-MS/MS analysis; assay type: ADME, cell-based, Hepatocyte
[12] = Drug metabolism in Sprague-Dawley rat plasma assessed as 2-chloro-N-(4-hydroxy-1H-imidazol-2-yl)-5-(pivalamidomethyl)benzamide formation at 1000 mg/kg, po measured after 2 hrs post dose by LC/MS analysis; assay type: ADME, organism-based; conditions: in vivo
[13] = Drug metabolism in dog hepatocytes assessed as N-(6-oxa-2,4-diazabicyclo[3.1.0]hex-3-en-3-yl)-2-chloro-5-(pivalamidomethyl)benzamide formation at 2 uM after 4 hrs by LC-MS/MS analysis; assay type: ADME, cell-based, Canis lupus familiaris, Hepatocyte
[14] = Drug metabolism in dog hepatocytes assessed as 2-chloro-N-(4-hydroxy-1H-imidazol-2-yl)-5-(pivalamidomethyl)benzamide formation at 2 uM after 4 hrs by LC-MS/MS analysis; assay type: ADME, cell-based, Canis lupus familiaris, Hepatocyte
[15] = Drug metabolism in dog hepatocytes assessed as 2-chloro-N-(4,5-dihydroxy-4,5-dihydro-1H-imidazol-2-yl)-5-(pivalamidomethyl)benzamide formation at 2 uM after 4 hrs by LC-MS/MS analysis; assay type: ADME, cell-based, Canis lupus familiaris, Hepatocyte
[16] = Drug metabolism in dog hepatocytes assessed as N-carbamimidoyl-2-chloro-5-(pivalamidomethyl)benzamide formation at 2 uM after 4 hrs by LC-MS/MS analysis; assay type: ADME, cell-based, Canis lupus familiaris, Hepatocyte
[17] = Drug metabolism in rat hepatocytes assessed as 2-amino-5-((R)-1-(carboxymethylamino)-3-((2-(2-chloro-5-(pivalamidomethyl)benzamido)-1H-imidazol-5-yl)disulfanyl)-1-oxopropan-2-ylamino)-5-oxopentanoic acid formation at 2 uM after 4 hrs by LC-MS/MS analysis; assay type: ADME, cell-based, Hepatocyte
[18] = In vivo drug metabolism in human urine assessed as 2-chloro-N-(4-hydroxy-1H-imidazol-2-yl)-5-(pivalamidomethyl)benzamide formation by HPLC-MS analysis; assay type: ADME, organism-based
[19] = Drug metabolism in Sprague-Dawley rat plasma assessed as 2-chloro-5-((3-hydroxy-2,2-dimethylpropanamido)methyl)-N-(1H-imidazol-2-yl)benzamide formation at 1000 mg/kg, po measured after 2 hrs post dose by LC/MS analysis; assay type: ADME, organism-based; conditions: in vivo
[20] = Drug metabolism in human hepatocytes assessed as 2-chloro-N-(4-hydroxy-1H-imidazol-2-yl)-5-(pivalamidomethyl)benzamide formation at 2 uM after 4 hrs by LC-MS/MS analysis; assay type: ADME, cell-based, Hepatocyte
[21] = Drug metabolism in Beagle dog plasma assessed as N-(6-oxa-2,4-diazabicyclo[3.1.0]hex-3-en-3-yl)-2-chloro-5-(pivalamidomethyl)benzamide formation at 300 to 600 mg/kg, po measured after 2 hrs post dose by LC/MS analysis; assay type: ADME, organism-based, Canis lupus familiaris; conditions: in vivo
[22] = Drug metabolism in rat hepatocytes assessed as 2-chloro-5-((3-hydroxy-2,2-dimethylpropanamido)methyl)-N-(1H-imidazol-2-yl)benzamide formation at 2 uM after 4 hrs by LC-MS/MS analysis; assay type: ADME, cell-based, Hepatocyte
[23] = In vivo drug metabolism in human urine assessed as 2-chloro-5-((3-hydroxy-2,2-dimethylpropanamido)methyl)-N-(1H-imidazol-2-yl)benzamide formation by HPLC-MS analysis; assay type: ADME, organism-based
[24] = Drug metabolism in rat hepatocytes assessed as N-(6-oxa-2,4-diazabicyclo[3.1.0]hex-3-en-3-yl)-2-chloro-5-(pivalamidomethyl)benzamide formation at 2 uM after 4 hrs by LC-MS/MS analysis; assay type: ADME, cell-based, Hepatocyte
[25] = Drug metabolism in Beagle dog plasma assessed as 2-chloro-N-(4,5-dihydroxy-4,5-dihydro-1H-imidazol-2-yl)-5-(pivalamidomethyl)benzamide formation at 300 to 600 mg/kg, po measured after 2 hrs post dose by LC/MS analysis; assay type: ADME, organism-based, Canis lupus familiaris; conditions: in vivo
[26] = Drug metabolism in Sprague-Dawley rat plasma assessed as 2-chloro-5-(pivalamidomethyl)benzoic acid formation at 1000 mg/kg, po measured after 2 hrs post dose by LC/MS analysis; assay type: ADME, organism-based; conditions: in vivo
[27] = In vivo drug metabolism in human urine assessed as N-carbamimidoyl-2-chloro-5-(pivalamidomethyl)benzamide formation by HPLC-MS analysis; assay type: ADME, organism-based
[28] = Drug metabolism in human liver microsomes assessed as N-(6-oxa-2,4-diazabicyclo[3.1.0]hex-3-en-3-yl)-2-chloro-5-(pivalamidomethyl)benzamide formation at 2 uM in presence of 1:1 ratio of unlabeled GSH and [glycine 13C2,15N]-labelled GSH after 0.5 hrs by HPLC-MS analysis; assay type: ADME, microsome
[29] = Drug metabolism in rat hepatocytes assessed as 2-chloro-N-(4,5-dihydroxy-4,5-dihydro-1H-imidazol-2-yl)-5-(pivalamidomethyl)benzamide formation at 2 uM after 4 hrs by LC-MS/MS analysis; assay type: ADME, cell-based, Hepatocyte
[30] = Drug metabolism in Sprague-Dawley rat plasma assessed as N-(6-oxa-2,4-diazabicyclo[3.1.0]hex-3-en-3-yl)-2-chloro-5-(pivalamidomethyl)benzamide formation at 1000 mg/kg, po measured after 2 hrs post dose by LC/MS analysis; assay type: ADME, organism-based; conditions: in vivo
[31] = Drug metabolism in human hepatocytes assessed as 2-chloro-5-((3-hydroxy-2,2-dimethylpropanamido)methyl)-N-(1H-imidazol-2-yl)benzamide formation at 2 uM after 4 hrs by LC-MS/MS analysis; assay type: ADME, cell-based, Hepatocyte
[32] = In vivo drug metabolism in human plasma assessed as 2-chloro-N-(4-hydroxy-1H-imidazol-2-yl)-5-(pivalamidomethyl)benzamide formation HPLC-MS analysis; assay type: ADME, organism-based
[33] = In vivo drug metabolism in human urine assessed as N-carbamimidoyl-2-chloro-5-((3-hydroxy-2,2-dimethylpropanamido)methyl)benzamide formation by HPLC-MS analysis; assay type: ADME, organism-based
[34] = Drug metabolism in Beagle dog plasma assessed as 2-chloro-N-(4-hydroxy-1H-imidazol-2-yl)-5-(pivalamidomethyl)benzamide formation at 300 to 600 mg/kg, po measured after 2 hrs post dose by LC/MS analysis; assay type: ADME, organism-based, Canis lupus familiaris; conditions: in vivo
[35] = In vivo drug metabolism in human urine assessed as 2-chloro-N-(4,5-dihydroxy-4,5-dihydro-1H-imidazol-2-yl)-5-(pivalamidomethyl)benzamide formation by HPLC-MS analysis; assay type: ADME, organism-based
[36] = Drug metabolism in Sprague-Dawley rat plasma assessed as N-carbamimidoyl-2-chloro-5-(pivalamidomethyl)benzamide formation at 1000 mg/kg, po measured after 2 hrs post dose by LC/MS analysis; assay type: ADME, organism-based; conditions: in vivo
[37] = In vivo drug metabolism in human plasma assessed as N-carbamimidoyl-2-chloro-5-(pivalamidomethyl)benzamide formation by HPLC-MS analysis; assay type: ADME, organism-based
[38] = Drug metabolism in dog hepatocytes assessed as 2-chloro-5-((3-hydroxy-2,2-dimethylpropanamido)methyl)-N-(1H-imidazol-2-yl)benzamide formation at 2 uM after 4 hrs by LC-MS/MS analysis; assay type: ADME, cell-based, Canis lupus familiaris, Hepatocyte
[39] = Drug metabolism in Sprague-Dawley rat plasma assessed as 5-(aminomethyl)-2-chloro-N-(1H-imidazol-2-yl)benzamide formation at 1000 mg/kg, po measured after 2 hrs post dose by LC/MS analysis; assay type: ADME, organism-based; conditions: in vivo
[40] = In vivo drug metabolism in human urine assessed as (R)-2-amino-3-((2-(2-chloro-5-(pivalamidomethyl)benzamido)-1H-imidazol-5-yl)disulfanyl)propanoic acid formation by HPLC-MS analysis; assay type: ADME, organism-based
[41] = Drug metabolism in Sprague-Dawley rat plasma assessed as 2-chloro-N-(4,5-dihydroxy-4,5-dihydro-1H-imidazol-2-yl)-5-(pivalamidomethyl)benzamide formation at 1000 mg/kg, po measured after 2 hrs post dose by LC/MS analysis; assay type: ADME, organism-based; conditions: in vivo
[42] = Drug metabolism in Beagle dog plasma assessed as 2-chloro-5-((3-hydroxy-2,2-dimethylpropanamido)methyl)-N-(1H-imidazol-2-yl)benzamide formation at 300 to 600 mg/kg, po measured after 2 hrs post dose by LC/MS analysis; assay type: ADME, organism-based, Canis lupus familiaris; conditions: in vivo
[43] = Drug metabolism in human hepatocytes assessed as N-(6-oxa-2,4-diazabicyclo[3.1.0]hex-3-en-3-yl)-2-chloro-5-(pivalamidomethyl)benzamide formation at 2 uM after 4 hrs by LC-MS/MS analysis; assay type: ADME, cell-based, Hepatocyte
[44] = Drug metabolism in Beagle dog plasma assessed as 5-(aminomethyl)-2-chloro-N-(1H-imidazol-2-yl)benzamide formation at 300 to 600 mg/kg, po measured after 2 hrs post dose by LC/MS analysis; assay type: ADME, organism-based, Canis lupus familiaris; conditions: in vivo
[45] = Drug metabolism in Beagle dog plasma assessed as N-carbamimidoyl-2-chloro-5-(pivalamidomethyl)benzamide formation at 300 to 600 mg/kg, po measured after 2 hrs post dose by LC/MS analysis; assay type: ADME, organism-based, Canis lupus familiaris; conditions: in vivo
[46] = In vivo drug metabolism in human plasma assessed as N-(6-oxa-2,4-diazabicyclo[3.1.0]hex-3-en-3-yl)-2-chloro-5-(pivalamidomethyl)benzamide formation HPLC-MS analysis; assay type: ADME, organism-based
[47] = Drug metabolism in human hepatocytes assessed as 2-chloro-N-(4,5-dihydroxy-4,5-dihydro-1H-imidazol-2-yl)-5-(pivalamidomethyl)benzamide formation at 2 uM after 4 hrs by LC-MS/MS analysis; assay type: ADME, cell-based, Hepatocyte
[48] = In vivo drug metabolism in human urine assessed as N-(6-oxa-2,4-diazabicyclo[3.1.0]hex-3-en-3-yl)-2-chloro-5-(pivalamidomethyl)benzamide formation by HPLC-MS analysis; assay type: ADME, organism-based

Compound: CC(C)(C)C(=O)NCc1cnc(C(F)F)c(C(=O)NC(=N)N)c1
Drug metabolism [1]: Metabolite_Detected | Drug metabolism [2]: Metabolite_Detected | Drug metabolism [3]: Metabolite_Detected

Compound: CC(C)(C)C(=O)NCc1ccc(Cl)c(C(=O)Nc2nc(CSC[C@H](N)C(=O)NCC(=O)O)c[nH]2)c1
Drug metabolism [8]: Metabolite_Detected

Compound: CC(C)(C)C(=O)NCc1ccc(Cl)c(C(=O)Nc2ncc[nH]2)c1 [LY-3031207]
Drug metabolism [9]: Metabolite_Detected | Drug metabolism [10]: Metabolite_Detected | Drug metabolism [11]: Metabolite_Detected | Drug metabolism [12]: Metabolite_Detected | Drug metabolism [13]: Metabolite_Notdetected | Drug metabolism [14]: Metabolite_Detected | Drug metabolism [15]: Metabolite_Detected | Drug metabolism [16]: Metabolite_Detected | Drug metabolism [17]: Metabolite_Detected | Drug metabolism [18]: Metabolite_Detected | Drug metabolism [19]: Metabolite_Detected | Drug metabolism [20]: Metabolite_Detected | Drug metabolism [21]: Metabolite_Notdetected | Drug metabolism [22]: Metabolite_Detected | Drug metabolism [23]: Metabolite_Detected | Drug metabolism [24]: Metabolite_Notdetected | Drug metabolism [25]: Metabolite_Detected | Drug metabolism [26]: Metabolite_Detected | Drug metabolism [27]: Metabolite_Detected | Drug metabolism [28]: Metabolite_Notdetected | Drug metabolism [29]: Metabolite_Detected | Drug metabolism [30]: Metabolite_Notdetected | Drug metabolism [31]: Metabolite_Detected | Drug metabolism [32]: Metabolite_Detected | Drug metabolism [33]: Metabolite_Detected | Drug metabolism [34]: Metabolite_Detected | Drug metabolism [35]: Metabolite_Detected | Drug metabolism [36]: Metabolite_Detected | Drug metabolism [37]: Metabolite_Detected | Drug metabolism [38]: Metabolite_Detected | Drug metabolism [39]: Metabolite_Detected | Drug metabolism [40]: Metabolite_Detected | Drug metabolism [41]: Metabolite_Detected | Drug metabolism [42]: Metabolite_Detected | Drug metabolism [43]: Metabolite_Notdetected | Drug metabolism [44]: Metabolite_Detected | Drug metabolism [45]: Metabolite_Detected | Drug metabolism [46]: Metabolite_Notdetected | Drug metabolism [47]: Metabolite_Detected | Drug metabolism [48]: Metabolite_Notdetected

Second part, the molecule after the results:

Drug metabolism [4]: Metabolite_Detected | Drug metabolism [5]: Metabolite_Detected | Drug metabolism [6]: Metabolite_Detected | Drug metabolism [7]: Metabolite_Detected
Compound: CC(C)(C)C(=O)NCc1ccc(Cl)c(C(=O)Nc2nc(CO)c[nH]2)c1

Drug metabolism [1]: Metabolite_Detected | Drug metabolism [2]: Metabolite_Detected | Drug metabolism [3]: Metabolite_Detected
Compound: Cc1nc(NC(=O)c2cc(CNC(=O)C(C)(C)CO)cnc2C(F)F)[nH]c1-c1ccc(C(F)(F)F)cc1

Drug metabolism [8]: Metabolite_Detected
Compound: CC(C)(C)C(=O)NCc1ccc(Cl)c(C(=O)Nc2nc(CSC[C@H](NC(=O)CC[C@H](N)C(=O)O)C(=O)NCC(=O)O)c[nH]2)c1
